# According to ChEMBL document CHEMBL4011617, “Ugi Reaction-Derived α-Acyl Aminocarboxamides Bind to Phosphatidylinositol 3-Kinase-Related Kinases, Inhibit HSF1-Dependent Heat Shock Response, and Induce Apoptosis in Multiple Myeloma Cells” (J Med Chem, 2017):
# Activity calls are given as the source filed them. The rule behind the calls is not given here.
# What was measured:
# INA-6 [1] = assay: Inhibition of heat shock response in human INA-6 cells assessed as reduction in HSF-1 mediated upregulation of the heat shock protein HSP27 at 50 uM preincubated for 4 hrs followed by HSP90 inhibitor and HSR inducer NVP-AUY922 addition measured after 4 hrs by Western blot method; assay type: functional, cell-based
# Outline: (§1)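 INA-6 myeloma cells pretreated with test compound for 4 h, then co-treated with the HSP90 inhibitor/HSR inducer NVP-AUY922 for a further 4 h. Cells harvested; HSP72, HSP27, HSF1 or phospho-HSF1 probed by Western blot with β-actin as loading control. DMSO-only cells were the negative control; NVP-AUY922-only cells were the positive control.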
# INA-6 [2] = assay: Inhibition of heat shock response in human INA-6 cells assessed as reduction in HSF-1 mediated upregulation of the heat shock protein HSP72 at 50 uM preincubated for 4 hrs followed by HSP90 inhibitor and HSR inducer NVP-AUY922 addition measured after 4 hrs by Western blot method; assay type: functional, cell-based; outline: as §1
# INA-6 [3] = assay: Inhibition of heat shock response in human INA-6 cells assessed as reduction in HSF-1 mediated upregulation of the heat shock protein HSP72 at 50 uM preincubated for 4 hrs followed by HSP90 inhibitor and HSR inducer NVP-AUY922 addition measured after 4 hrs by ELISA; assay type: functional, cell-based
# Outline: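 HSP72 quantified by ELISA in the same protein lysates used for Western blots. INA-6 cells received compound for 4 h, then NVP-AUY922 co-treatment for 4 h more to stimulate HSF1. DMSO-only and NVP-AUY922-only cells served as negative and positive controls.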
# INA-6 [4] = assay: Downregulation of NVP-AUY922-induced HSF-1 protein expression in human INA-6 cells at 50 uM preincubated for 4 hrs followed by NVP-AUY922 addition measured after 4 hrs by Western blot method; assay type: functional, cell-based; outline: as §1
# INA-6 [5] = assay: Inhibition of heat shock response in human INA-6 cells assessed as reduction in HSF-1 mediated upregulation of the heat shock protein HSP27 at 50 uM preincubated for 4 hrs followed by HSP90 inhibitor and HSR inducer NVP-AUY922 addition measured after 4 hrs by ELISA; assay type: functional, cell-based
# [6] = biological target: T1, Heat shock factor protein 1 (Homo sapiens) (UniProt Q00613); assay: Inhibition of NVP-AUY922-induced HSF-1 phosphorylation at S326 residue in human INA-6 cells at 50 uM preincubated for 4 hrs followed by NVP-AUY922 addition measured after 4 hrs by Western blot method; assay type: cell-based; outline: as §1
# T1 sequence (whole entry): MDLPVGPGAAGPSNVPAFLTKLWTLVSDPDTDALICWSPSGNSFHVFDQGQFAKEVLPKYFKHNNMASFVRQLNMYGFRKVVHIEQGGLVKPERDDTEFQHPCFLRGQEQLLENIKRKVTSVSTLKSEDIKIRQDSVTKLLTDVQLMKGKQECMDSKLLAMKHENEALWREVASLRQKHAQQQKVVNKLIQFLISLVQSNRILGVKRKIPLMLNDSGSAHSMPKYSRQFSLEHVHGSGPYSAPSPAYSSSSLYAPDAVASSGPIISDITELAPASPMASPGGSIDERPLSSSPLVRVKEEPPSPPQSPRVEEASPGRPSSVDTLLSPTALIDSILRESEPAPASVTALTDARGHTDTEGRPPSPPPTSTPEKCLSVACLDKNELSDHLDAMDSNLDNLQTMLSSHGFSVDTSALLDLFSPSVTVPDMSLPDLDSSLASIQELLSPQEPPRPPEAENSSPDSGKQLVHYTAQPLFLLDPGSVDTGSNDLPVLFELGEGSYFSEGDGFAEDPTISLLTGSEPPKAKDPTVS
# [7] = biological target: DNA-dependent protein kinase catalytic subunit (Homo sapiens) (UniProt P78527); assay: Binding affinity to PRKDC protein in human INA-6 cells after 3 hrs by nanoLC-MS/MS method; assay type: cell-based
# Outline: (§2)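 The biotinylated inhibitor was loaded on streptavidin beads, with empty beads as the control. Eluates were trypsin-digested and run by nanoLC-MS/MS. Inhibitor/control ratios came from label-free quantification, taken as medians of five biological replicates. Enrichment was called at Benjamini-Hochberg-adjusted limma p < 0.02.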
# [8] = biological target: CCR4-NOT transcription complex subunit 7 (Homo sapiens) (UniProt Q9UIV1); assay: Binding affinity to CCR4-NOT transcription complex subunit 7 in human INA-6 cells after 3 hrs by nanoLC-MS/MS method; assay type: cell-based; outline: as §2
# [9] = biological target: CCR4-NOT transcription complex subunit 1 (Homo sapiens) (UniProt A5YKK6); assay: Binding affinity to CCR4-NOT transcription complex subunit 1 in human INA-6 cells after 3 hrs by nanoLC-MS/MS method; assay type: cell-based; outline: as §2
# [10] = biological target: CCR4-NOT transcription complex subunit 9 (Homo sapiens) (UniProt Q92600); assay: Binding affinity to RCD1 protein in human INA-6 cells after 3 hrs by nanoLC-MS/MS method; assay type: cell-based; outline: as §2
# [11] = biological target: Serine-protein kinase ATM (Homo sapiens) (UniProt Q13315); assay: Binding affinity to ATM protein in human INA-6 cells after 3 hrs by nanoLC-MS/MS method; assay type: cell-based; outline: as §2
# [12] = biological target: CCR4-NOT transcription complex subunit 2 (Homo sapiens) (UniProt Q9NZN8); assay: Binding affinity to CCR4-NOT transcription complex subunit 2 in human INA-6 cells after 3 hrs by nanoLC-MS/MS method; assay type: cell-based; outline: as §2
# [13] = biological target: Serine/threonine-protein kinase ATR (Homo sapiens) (UniProt Q13535); assay: Binding affinity to ATR protein in human INA-6 cells after 3 hrs by nanoLC-MS/MS method; assay type: cell-based; outline: as §2
# [14] = biological target: CCR4-NOT transcription complex subunit 3 (Homo sapiens) (UniProt O75175); assay: Binding affinity to CCR4-NOT transcription complex subunit 3 in human INA-6 cells after 3 hrs by nanoLC-MS/MS method; assay type: cell-based; outline: as §2
# [15] = biological target: Serine/threonine-protein kinase mTOR (Homo sapiens) (UniProt P42345); assay: Binding affinity to mTOR protein in human INA-6 cells after 3 hrs by nanoLC-MS/MS method; assay type: cell-based; outline: as §2
# [16] = biological target: CCR4-NOT transcription complex subunit 6-like (Homo sapiens) (UniProt Q96LI5); assay: Binding affinity to CCR4-NOT transcription complex subunit 6-like in human INA-6 cells after 3 hrs by nanoLC-MS/MS method; assay type: cell-based; outline: as §2
# INA-6 [17] = assay: Effect on NVP-AUY922-induced HSF-1 mRNA expression in human INA-6 cells at 50 uM preincubated for 4 hrs followed by NVP-AUY922 addition measured after 4 hrs by RT-PCR method; assay type: functional, cell-based
# Outline: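 INA-6 cells exposed to compound for 4 h, then co-treated with 10 nM NVP-AUY922 for another 4 h. Total RNA isolated; HSP27, HSP72 and HSF1 transcripts measured by real-time PCR and normalized to α-tubulin. Means and standard deviations from three independent experiments.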
# Chain of CCR4-NOT transcription complex subunit 1 (Homo sapiens) (A5YKK6 whole entry, one chain of several): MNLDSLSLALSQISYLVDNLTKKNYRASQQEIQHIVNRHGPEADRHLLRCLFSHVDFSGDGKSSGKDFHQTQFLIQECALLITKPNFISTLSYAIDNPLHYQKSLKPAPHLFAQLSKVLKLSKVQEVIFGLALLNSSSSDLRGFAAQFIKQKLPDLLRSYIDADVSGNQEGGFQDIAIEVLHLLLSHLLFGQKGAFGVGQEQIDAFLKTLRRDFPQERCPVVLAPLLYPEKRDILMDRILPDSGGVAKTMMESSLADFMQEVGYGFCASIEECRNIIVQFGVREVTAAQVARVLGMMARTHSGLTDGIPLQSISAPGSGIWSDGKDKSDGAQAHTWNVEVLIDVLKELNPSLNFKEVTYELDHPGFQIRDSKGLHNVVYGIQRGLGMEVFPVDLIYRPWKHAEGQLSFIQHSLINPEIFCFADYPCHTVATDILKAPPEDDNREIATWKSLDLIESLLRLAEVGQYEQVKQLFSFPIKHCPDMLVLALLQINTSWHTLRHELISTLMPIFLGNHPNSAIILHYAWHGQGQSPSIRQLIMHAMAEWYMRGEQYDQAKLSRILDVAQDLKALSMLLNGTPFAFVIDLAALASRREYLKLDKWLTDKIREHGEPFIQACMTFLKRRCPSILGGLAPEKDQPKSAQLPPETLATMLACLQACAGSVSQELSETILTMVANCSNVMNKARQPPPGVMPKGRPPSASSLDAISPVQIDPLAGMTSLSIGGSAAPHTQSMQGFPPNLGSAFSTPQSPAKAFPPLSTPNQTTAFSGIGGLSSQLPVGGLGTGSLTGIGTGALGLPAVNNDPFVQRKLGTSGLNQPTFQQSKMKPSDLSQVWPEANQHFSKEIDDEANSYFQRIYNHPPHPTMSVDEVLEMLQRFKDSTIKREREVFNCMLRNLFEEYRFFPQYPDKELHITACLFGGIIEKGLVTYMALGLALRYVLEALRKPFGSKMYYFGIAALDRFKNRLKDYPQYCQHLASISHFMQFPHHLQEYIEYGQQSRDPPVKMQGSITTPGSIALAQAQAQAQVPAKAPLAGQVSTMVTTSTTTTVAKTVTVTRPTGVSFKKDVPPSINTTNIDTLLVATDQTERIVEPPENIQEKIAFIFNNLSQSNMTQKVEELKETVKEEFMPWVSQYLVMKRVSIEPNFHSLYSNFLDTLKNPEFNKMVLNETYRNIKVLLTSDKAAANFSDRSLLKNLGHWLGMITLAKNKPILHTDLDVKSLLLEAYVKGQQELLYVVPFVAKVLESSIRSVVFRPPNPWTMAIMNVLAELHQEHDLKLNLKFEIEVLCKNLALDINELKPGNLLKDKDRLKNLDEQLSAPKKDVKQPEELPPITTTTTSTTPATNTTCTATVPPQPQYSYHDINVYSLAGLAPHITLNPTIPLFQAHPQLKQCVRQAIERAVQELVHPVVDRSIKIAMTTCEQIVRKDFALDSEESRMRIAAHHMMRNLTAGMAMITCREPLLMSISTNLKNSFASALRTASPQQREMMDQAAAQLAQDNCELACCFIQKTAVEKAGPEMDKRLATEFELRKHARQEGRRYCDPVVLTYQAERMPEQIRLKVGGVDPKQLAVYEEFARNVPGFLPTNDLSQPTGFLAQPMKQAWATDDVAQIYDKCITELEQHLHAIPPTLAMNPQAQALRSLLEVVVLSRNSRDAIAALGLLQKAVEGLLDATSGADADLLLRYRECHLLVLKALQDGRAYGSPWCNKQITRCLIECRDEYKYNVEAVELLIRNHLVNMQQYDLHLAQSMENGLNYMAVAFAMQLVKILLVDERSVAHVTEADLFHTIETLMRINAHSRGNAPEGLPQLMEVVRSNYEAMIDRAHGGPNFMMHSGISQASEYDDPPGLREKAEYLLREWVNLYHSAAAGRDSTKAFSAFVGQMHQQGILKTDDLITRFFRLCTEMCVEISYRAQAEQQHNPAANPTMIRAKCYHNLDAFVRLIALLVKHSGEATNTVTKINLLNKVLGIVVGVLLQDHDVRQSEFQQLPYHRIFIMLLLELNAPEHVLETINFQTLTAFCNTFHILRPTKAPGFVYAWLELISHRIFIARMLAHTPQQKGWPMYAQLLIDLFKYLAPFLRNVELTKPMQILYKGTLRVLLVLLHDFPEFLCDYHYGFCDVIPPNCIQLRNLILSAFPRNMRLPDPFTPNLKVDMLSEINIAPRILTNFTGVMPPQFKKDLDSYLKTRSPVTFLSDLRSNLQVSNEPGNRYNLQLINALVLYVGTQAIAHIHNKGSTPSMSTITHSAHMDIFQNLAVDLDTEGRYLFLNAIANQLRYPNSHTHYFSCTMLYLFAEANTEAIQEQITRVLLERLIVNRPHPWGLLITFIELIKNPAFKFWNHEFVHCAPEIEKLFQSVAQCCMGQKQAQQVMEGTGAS
# Chain of CCR4-NOT transcription complex subunit 7 (Homo sapiens) (Q9UIV1 whole entry, one chain of several): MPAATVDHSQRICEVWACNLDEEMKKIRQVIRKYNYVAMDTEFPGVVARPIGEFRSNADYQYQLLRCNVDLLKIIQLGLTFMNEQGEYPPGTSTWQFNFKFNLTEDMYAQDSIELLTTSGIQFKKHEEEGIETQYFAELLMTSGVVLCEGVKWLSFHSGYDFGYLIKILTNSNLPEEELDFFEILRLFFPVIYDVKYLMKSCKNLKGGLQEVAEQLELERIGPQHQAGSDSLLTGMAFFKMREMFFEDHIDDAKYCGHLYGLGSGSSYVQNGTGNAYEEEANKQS
# Chain of CCR4-NOT transcription complex subunit 2 (Homo sapiens) (Q9NZN8 whole entry, one chain of several): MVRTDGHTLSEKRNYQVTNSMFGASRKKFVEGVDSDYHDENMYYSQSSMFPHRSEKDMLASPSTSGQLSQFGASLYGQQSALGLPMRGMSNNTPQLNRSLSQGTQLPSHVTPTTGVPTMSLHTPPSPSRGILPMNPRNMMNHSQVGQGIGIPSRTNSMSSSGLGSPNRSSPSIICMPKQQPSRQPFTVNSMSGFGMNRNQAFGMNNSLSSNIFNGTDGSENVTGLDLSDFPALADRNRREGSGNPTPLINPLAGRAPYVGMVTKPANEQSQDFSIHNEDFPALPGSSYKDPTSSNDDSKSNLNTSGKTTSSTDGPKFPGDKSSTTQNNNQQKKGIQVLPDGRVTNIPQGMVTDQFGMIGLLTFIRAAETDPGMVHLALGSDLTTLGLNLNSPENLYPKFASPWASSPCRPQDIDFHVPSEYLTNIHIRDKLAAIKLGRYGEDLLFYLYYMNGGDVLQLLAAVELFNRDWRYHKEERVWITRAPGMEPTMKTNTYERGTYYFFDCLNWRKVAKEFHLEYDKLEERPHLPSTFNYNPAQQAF
# Chain of CCR4-NOT transcription complex subunit 9 (Homo sapiens) (Q92600 whole entry, one chain of several): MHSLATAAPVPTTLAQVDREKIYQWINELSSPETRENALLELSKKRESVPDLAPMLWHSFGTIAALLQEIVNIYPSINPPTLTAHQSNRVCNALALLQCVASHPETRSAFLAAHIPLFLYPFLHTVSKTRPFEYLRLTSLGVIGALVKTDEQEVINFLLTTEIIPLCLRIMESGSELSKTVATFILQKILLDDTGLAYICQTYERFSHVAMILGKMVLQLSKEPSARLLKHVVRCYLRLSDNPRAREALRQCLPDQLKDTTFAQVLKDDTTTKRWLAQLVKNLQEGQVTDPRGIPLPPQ
# Chain of CCR4-NOT transcription complex subunit 3 (Homo sapiens) (O75175 whole entry, one chain of several): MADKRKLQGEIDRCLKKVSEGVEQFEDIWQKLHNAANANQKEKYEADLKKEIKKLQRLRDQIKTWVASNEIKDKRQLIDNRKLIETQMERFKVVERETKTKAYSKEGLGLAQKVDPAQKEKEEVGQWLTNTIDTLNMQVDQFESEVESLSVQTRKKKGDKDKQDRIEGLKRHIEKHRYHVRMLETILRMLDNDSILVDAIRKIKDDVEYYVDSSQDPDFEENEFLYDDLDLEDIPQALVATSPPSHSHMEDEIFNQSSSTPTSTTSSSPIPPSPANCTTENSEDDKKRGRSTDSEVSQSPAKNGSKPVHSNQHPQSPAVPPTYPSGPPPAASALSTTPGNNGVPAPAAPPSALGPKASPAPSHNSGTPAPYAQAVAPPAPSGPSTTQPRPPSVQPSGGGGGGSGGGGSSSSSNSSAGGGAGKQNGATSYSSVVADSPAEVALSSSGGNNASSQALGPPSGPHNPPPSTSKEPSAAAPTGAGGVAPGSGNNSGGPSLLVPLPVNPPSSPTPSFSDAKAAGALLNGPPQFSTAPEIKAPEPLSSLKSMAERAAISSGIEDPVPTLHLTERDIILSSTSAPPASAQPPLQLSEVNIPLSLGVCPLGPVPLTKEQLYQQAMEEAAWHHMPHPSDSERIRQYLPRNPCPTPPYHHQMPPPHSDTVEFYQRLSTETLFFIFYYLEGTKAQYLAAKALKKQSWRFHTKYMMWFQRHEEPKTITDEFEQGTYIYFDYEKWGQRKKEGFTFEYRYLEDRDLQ
Compound,inhibition [6],activity call (active/not active) for inhibition of HSP27 upregulation (INA-6 [1]),heat shock response inhibition (active/not active) (INA-6 [2]),HSP72 upregulation inhibition (active/not active) (INA-6 [3]),Activity (INA-6 [4]),heat shock response inhibition (active/not active) (INA-6 [5]),also measured
O=C(NCc1ccccc1)C(c1ccccc1Br)N(Cc1ccccc1)C(=O)/C=C/c1ccccc1 (racemic),–,inactive,inactive,inactive,–,–,–
CCCN(C(=O)/C=C/c1ccccc1)C(C(=O)NCCN1CCOCC1)c1ccccc1Br (racemic),–,inactive,inactive,inactive,–,–,–
C=CC(=O)N(CCOCCO)C(C(=O)NC(C)(C)C)c1ccccc1Br (racemic),–,inactive,inactive,inactive,–,–,–
O=C(CCCC[C@@H]1SC[C@@H]2NC(=O)N[C@@H]21)NCCOCCOCCNCCCCOc1ccc(CCC(=O)N(C2CC2)C(C(=O)NCc2ccccc2)c2ccc(Br)cc2)cc1 (mixture of isomers),–,inactive,–,inactive,–,inactive,Activity [7]: Active; Activity [8]: Active; Activity [9]: Active; Activity [10]: Active; Activity [11]: Active; Activity [12]: Active; Activity [13]: Active; Activity [14]: Active; Activity [15]: Active; Activity [16]: Active
O=C(NCc1ccccc1)C(c1ccc(Br)cc1)N(C(=O)CCc1ccc(O)cc1)C1CC1 (racemic),Active,Active,Active,Active,Active,Active,–
O=C(NCc1ccccc1)C(c1ccc(Br)cc1)N(C(=O)CCc1ccccc1)C1CC1 (racemic),Active,Active,Active,Active,Active,Active,–
C/C=C/C(=O)N(Cc1ccco1)C(C(=O)NC1CCCCC1)c1ccccc1Br (racemic),–,inactive,inactive,inactive,–,–,–
NCCOCCOCCNCCOc1ccc(C(C(=O)NCc2ccccc2)N(C(=O)CCc2ccc(O)cc2)C2CC2)cc1 (stereo not drawn),–,inactive,–,inactive,–,inactive,–
O=C(NCc1ccccc1)C(c1ccc(O)cc1)N(C(=O)CCc1ccccc1)C1CC1 (racemic),–,inactive,inactive,inactive,–,inactive,Activity (INA-6 [17]): inactive

# Further lines, with some results ahead:
inhibition [6],Compound,activity call (active/not active) for inhibition of HSP27 upregulation (INA-6 [1]),heat shock response inhibition (active/not active) (INA-6 [2]),HSP72 upregulation inhibition (active/not active) (INA-6 [3]),Activity (INA-6 [4]),heat shock response inhibition (active/not active) (INA-6 [5]),also measured
Active,O=C(NCCN1CCOCC1)C(c1ccccc1)N(Cc1ccccc1)C(=O)/C=C/c1ccc(Cl)cc1Cl (racemic),Active,Active,Active,Active,Active,–
Active,C=CC(=O)N(CCc1ccc(OC)c(OC)c1)C(C(=O)NCCCCC)c1ccccc1Br (racemic),Active,Active,Active,Active,Active,–
Active,CN(C(=O)/C=C/c1ccccc1)C(C(=O)NCc1ccccc1)c1ccccc1Br (racemic),Active,Active,Active,Active,Active,–
Active,O=C(NCCN1CCOCC1)C(c1ccccc1Br)N(Cc1ccccc1)C(=O)/C=C/c1ccc(Cl)cc1Cl (racemic),Active,Active,Active,Active,Active,–
Active,C/C=C/C(=O)N(Cc1ccccc1Cl)C(C(=O)NC(C)(C)C)c1ccccc1Br (racemic),Active,Active,Active,Active,Active,–
Active,O=C(NCc1ccccc1)C(c1ccccc1)N(C(=O)/C=C/c1ccccc1)C1CC1 (racemic),Active,Active,Active,Active,Active,–
Active,O=C(NCc1ccccc1)C(c1ccc(OCCBr)cc1)N(C(=O)CCc1ccccc1)C1CC1 (racemic),Active,Active,Active,Active,Active,–
Active,CCCN(C(=O)/C=C/c1ccc(OC)cc1)C(C(=O)NC1CCCCC1)c1ccccc1Br (racemic),Active,Active,Active,Active,Active,–
